Data taken from ChEMBL document CHEMBL1148398, “Design, synthesis, and biological evaluation of thio-containing compounds with serum HDL-cholesterol-elevating properties” (2004).

Assays:
Rattus norvegicus [1] = test: Effect of compound on gain in body weight in 5th group of normal chow-fed male rats after a dose of 20 mg/kg/day; format: functional
Outline: (§1)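 Male Sprague–Dawley CD rats (60–80 g) on standard chow under a reversed 12 h light/dark cycle. Compound was suspended in 1.3% Tween 80/0.25% CMC and given as a single daily oral gavage dose for 4 days. Rats were fasted overnight and killed 24 h after the last dose. Serum ALT, AST, ALKP and LDH were read on a clinical analyzer. Weight gain was start versus end weight. Mean ± SEM, n = 6.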

Rattus norvegicus [2] = test: Percent change in total plasma cholesterol in hypercholesterolemic rats dosed at 100 mg/kg/day for 8 days; format: functional
Rattus norvegicus [3] = test: Percent change in high-density lipoprotein cholesterol following oral administration of compound in normal chow-fed rats at 100 mg/kg/day for 4 days; format: functional
Outline: (§2)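 Chow-fed male Sprague–Dawley CD rats, 60–80 g, gavaged 100 mg/kg/day for 4 days in 1.3% Tween 80/0.25% CMC. Fasted overnight, bled 24 h after the last dose. Total cholesterol and glycerol-blanked triglycerides read enzymatically; lipoproteins by FPLC with cholesterol per fraction. % change versus control; six per group, p < 0.05.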

Rattus norvegicus [4] = test: Percent change in triglycerides in hypercholesterolemic rats at a dose of 100 mg/kg/day for 8 days; format: functional
Rattus norvegicus [5] = test: Percent change in very low-density lipoprotein cholesterol following oral administration of compound in normal chow-fed rats at 100 mg/kg/day for 4 days; format: functional; outline: as §2
Rattus norvegicus [6] = test: Effect of compound on alanine aminotransferase (ALT) levels in 1st group of normal chow-fed male rats after a dose of 1 mg/kg/day; format: functional, organism-based; outline: as §1
Rattus norvegicus [7] = test: Effect of compound on alanine aminotransferase (ALT) levels in 3rd group of normal chow-fed male rats after a dose of 5 mg/kg/day; format: functional, organism-based; outline: as §1
Rattus norvegicus [8] = test: Effect of compound on alanine aminotransferase (ALT) levels in 7th group of normal chow-fed male rats after a dose of 100 mg/kg/day; format: functional, organism-based; outline: as §1
Rattus norvegicus [9] = test: Effect of compound on alkaline phosphatase (ALKP) levels in 5th group of normal chow-fed male rats after a dose of 20 mg/kg/day; format: functional, organism-based; outline: as §1
Rattus norvegicus [10] = test: Effect of compound on aspartate aminotransferase (AST) levels in 6th group of normal chow-fed male rats after a dose of 50 mg/kg/day; format: functional, organism-based; outline: as §1
Rattus norvegicus [11] = test: Effect of compound on liver weight in 5th group of normal chow-fed male rats after a dose of 20 mg/kg/day; format: functional
Outline: (§3)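 Male Sprague–Dawley CD rats, 60–80 g, on chow with a reverse 12 h light/dark cycle. Given one oral gavage dose daily for 4 days, suspended in 1.3% Tween 80/0.25% CMC. Fasted overnight and sacrificed 24 h after the last dose for blood and liver. Serum liver enzymes read on a clinical analyzer. Six per group, mean ± SEM.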

Rattus norvegicus [12] = test: Effect of compound on liver weight in 1st group of normal chow-fed male rats after a dose of 1 mg/kg/day; format: functional; outline: as §3
Rattus norvegicus [13] = test: Effect of compound on low-density lipoprotein cholesterol levels in 3rd group of normal chow-fed male rats after a dose of 5 mg/kg/day; format: functional, organism-based
Outline: (§4)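 Male Sprague–Dawley CD rats, 60–80 g, on standard chow with reverse 12 h light/dark cycle. One oral gavage dose daily for 4 days, suspended in 1.3% Tween 80 and 0.25% CMC. Fasted overnight; sacrificed 24 h after the last dose. Serum TC on clinical analyzer, lipoproteins by FPLC with cholesterol per fraction, T4 on analyzer. Mean ± SEM, six rats per group.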

Rattus norvegicus [14] = test: Effect of compound on serum apolipoprotein A1 concentration in chow-fed male rats at a dose of 100 mg/kg/day; format: functional, organism-based
Outline: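 Separate dose-response study in male Sprague–Dawley CD rats, 60–80 g, on chow. Oral gavage once daily for 4 days in 1.3% Tween 80 / 0.25% CMC; fasted overnight, bled 24 h after last dose. Apo-A1 by ELISA with rabbit anti-rat primary, alkaline phosphatase-conjugated anti-rabbit IgG and p-nitrophenyl phosphate substrate. HDL-C by FPLC fractionation. Mean ± SEM, six per group.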

Rattus norvegicus [15] = test: Effect of compound on thyroxine levels in 2nd group of normal chow-fed male rats after a dose of 2 mg/kg/day; format: functional, organism-based; outline: as §4
Rattus norvegicus [16] = test: Effect of compound on thyroxine levels in 4th group of normal chow-fed male rats after a dose of 10 mg/kg/day; format: functional, organism-based; outline: as §4
Rattus norvegicus [17] = test: Effect of compound on total plasma cholesterol levels in 6th group of normal chow-fed male rats after a dose of 50 mg/kg/day; format: functional, organism-based
Outline: (§5)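 Male Sprague–Dawley CD rats (60–80 g) on Purina 5001 chow with a reverse 12 h light/dark cycle. Dosed once daily by oral gavage for 4 days, suspended in 1.3% Tween 80 / 0.25% CMC. Fasted overnight and bled 24 h after the last dose. Serum TC and glycerol-blanked TG measured enzymatically; VLDL-C by FPLC fractionation with cholesterol assay. n=6, mean ± SEM.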

Rattus norvegicus [18] = test: Effect of compound on total plasma cholesterol levels in 7th group of normal chow-fed male rats after a dose of 100 mg/kg/day; format: functional, organism-based; outline: as §5
Rattus norvegicus [19] = test: Effect of compound on triglyceride levels in 5th group of normal chow-fed male rats after a dose of 20 mg/kg/day; format: functional, organism-based; outline: as §5
Rattus norvegicus [20] = test: Effect of compound on lactic dehydrogenase (LDH) levels in 1st group of normal chow-fed male rats after a dose of 1 mg/kg/day; format: functional, organism-based; outline: as §1
[21] = Effect on serum lipids in 3rd group of normal chow-fed male rats after a dose of 5 mg/kg/day was evaluated as ratio of total plasma cholesterol levels to high-density lipoprotein cholesterol levels; format: functional
Outline: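 Male Sprague–Dawley CD rats, 60–80 g, chow-fed, dosed by oral gavage daily for 4 days in 1.3% Tween 80/0.25% CMC. Fasted overnight, bled 24 h after the last dose. Serum total cholesterol by enzymatic reagent; HDL-C from cholesterol in FPLC fractions; TPC/HDL-C ratio calculated. Six per group, mean ± SEM.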

[22] = Effect on serum lipids in 1st group of cholesterol-fed male hamsters at 3 mg/kg/day after 14 days of treatment was evaluated as ratio of total cholesterol levels to high-density lipoprotein cholesterol levels; format: functional
Outline: (§6)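 Male Syrian Golden hamsters on chow plus 0.25% cholesterol, 2 weeks before and during dosing. Oral gavage for 14 days in 2% Tween 80/saline. Fasted 4 h before sacrifice. Serum total cholesterol measured enzymatically; HDL-C from cholesterol in FPLC lipoprotein fractions; TC/HDL-C ratio calculated. Six per group, mean ± SEM.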

[23] = Effect on serum lipids in 2nd group of cholesterol-fed male hamsters at 10 mg/kg/day after 14 days of treatment was evaluated as ratio of total cholesterol levels to high-density lipoprotein cholesterol levels; format: functional; outline: as §6
Cricetinae gen. sp. [24] = test: Effect of compound on triglycerides level in 2nd group of cholesterol-fed male hamsters at 10 mg/kg/day after 14 days of treatment; conditions: Mesocricetus auratus
Cricetinae gen. sp. [25] = test: Effect of compound on alkaline phosphatase (ALKP) levels in 4th group of cholesterol-fed male hamsters at 100 mg/kg/day after 14 days of treatment; conditions: Mesocricetus auratus
Mesocricetus auratus = test: Effect of compound on alanine aminotransferase (ALT) levels in 3rd group of cholesterol-fed male hamsters at 30 mg/kg/day after 14 days of treatment

With CCN1CC(=O)N(c2cc(Cl)ccc2C)C1=S the Body weight (Rattus norvegicus [1]) was 30.3 g, the Change (Rattus norvegicus [2]) was 53% and the Change (Rattus norvegicus [3]) was 89.1%. For the same molecule, the Change (Rattus norvegicus [4]) was -19%, the Change (Rattus norvegicus [5]) was -17.2% and the Level (Rattus norvegicus [6]) was 61 U l-1. The Level (Rattus norvegicus [7]) was 62 U l-1, the Level (Rattus norvegicus [8]) was 67 U l-1 and the Level (Rattus norvegicus [9]) was 385 U l-1. For the same molecule, the Level (Rattus norvegicus [10]) was 232 U l-1, the Liver weight (Rattus norvegicus [11]) was 8.2 g and the Liver weight (Rattus norvegicus [12]) was 8.4 g. The Serum level (Rattus norvegicus [13]) was 6 mg/dL, the Serum level (Rattus norvegicus [14]) was 96.4 mg/dL and the Serum level (Rattus norvegicus [15]) was 4.33 µg/dL. For the same molecule, the Serum level (Rattus norvegicus [16]) was 3.98 µg/dL, the Serum level (Rattus norvegicus [17]) was 101 mg/dL and the Serum level (Rattus norvegicus [18]) was 118 mg/dL. It also gave a Serum level (Rattus norvegicus [19]) of 19 mg/dL, a Level (Rattus norvegicus [20]) of 724 U l-1 and a Ratio [21] of 1.39. It also gave a Ratio [22] of 3.14, a Ratio [23] of 2.85 and a Serum level (Cricetinae gen. sp. [24]) of 455 mg/dL. The Level (Cricetinae gen. sp. [25]) was 136 U l-1 and the Level (Mesocricetus auratus) was 112 U l-1.
